From ChEMBL document CHEMBL4257464, “Development of NMR and thermal shift assays for the evaluation of Mycobacterium tuberculosis isocitrate lyase inhibitors” (Medchemcomm, 2017)
Active and inactive are the calls of the source. The calls are words filed in the database; no cut-off is given here. Where a SMILES comes first, the peptide text is derived from it. The star is where a group is joined. Cbz = O=C(OCc1ccccc1)*

Assays:
[1] = biological target: T1, Isocitrate lyase 1 (Mycobacterium tuberculosis (strain CDC 1551 / Oshkosh)) (UniProt P9WKK6); experiment: Binding affinity to Mycobacterium tuberculosis ICL1 expressed in Escherichia coli BL21(DE3) assessed as increase in melting temperature at 1 mM in presence of MgCl2 by SYPRO orange dye based fluorescence assay
T1 sequence (whole entry): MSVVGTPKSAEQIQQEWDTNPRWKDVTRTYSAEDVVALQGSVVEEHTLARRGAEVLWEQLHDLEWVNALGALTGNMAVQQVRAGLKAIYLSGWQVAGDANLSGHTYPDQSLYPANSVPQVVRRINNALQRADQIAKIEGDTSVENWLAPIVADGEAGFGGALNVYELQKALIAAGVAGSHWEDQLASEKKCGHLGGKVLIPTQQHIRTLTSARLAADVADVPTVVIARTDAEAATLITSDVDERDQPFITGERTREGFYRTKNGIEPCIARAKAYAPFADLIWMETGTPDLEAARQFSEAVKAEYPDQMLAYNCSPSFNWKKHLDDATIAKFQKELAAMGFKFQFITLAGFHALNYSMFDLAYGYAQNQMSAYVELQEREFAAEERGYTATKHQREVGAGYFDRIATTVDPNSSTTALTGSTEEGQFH

[2] = biological target: T1, Isocitrate lyase 1 (Mycobacterium tuberculosis (strain CDC 1551 / Oshkosh)); experiment: Inhibition of Mycobacterium tuberculosis ICL1 expressed in Escherichia coli BL21(DE3) at 100 uM using DL-isocitrate as substrate incubated for 25 mins in presence of MgCl2 by 1H NMR method
Method in brief: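 Direct 1H NMR time course at 500 MHz, 300 K, with excitation-sculpting water suppression. Sample: 190 nM ICL1, 1 mM DL-isocitrate, 5 mM MgCl2, 100 μM inhibitor, 50 mM Tris-D11 pH 7.5 in 90% H2O/10% D2O. Substrate consumption and product formation are tracked directly. Initial rates come from linear fits up to 20% turnover. Run in triplicate.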

[3] = biological target: T2, Isocitrate lyase 1 (Mycobacterium tuberculosis (strain CDC 1551 / Oshkosh), UniProt P9WKK6); experiment: Inhibition of Mycobacterium tuberculosis ICL1 expressed in Escherichia coli BL21(DE3) using DL-isocitrate as substrate incubated for 25 mins in presence of MgCl2 by 1H NMR method
T2 sequence (P9WKK6 whole entry): T1 sequence (whole entry)
Method in brief: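 1H NMR assay at 500 MHz, 300 K, water-suppressed spectra recorded over time. Sample: 190 nM ICL1, 1 mM DL-isocitrate, 5 mM MgCl2, varying inhibitor concentrations, 50 mM Tris/Tris-D11 pH 7.5 in 90% H2O/10% D2O. Initial rates from linear fits up to 20% turnover; IC50 from a 3-parameter sigmoid fit. Triplicate measurements, errors given as SD.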

[4] = biological target: T1, Isocitrate lyase 1 (Mycobacterium tuberculosis (strain CDC 1551 / Oshkosh)); experiment: Binding affinity to Mycobacterium tuberculosis ICL1 expressed in Escherichia coli BL21(DE3) assessed as melting temperature at 1 mM in presence of MgCl2 by SYPRO orange dye based fluorescence assay (reference value: 43 degC)
[5] = biological target: T2, Isocitrate lyase 1; experiment: Inhibition of Mycobacterium tuberculosis ICL1

Row | Compound | ΔTm [1] [°C] | inhibition [2] | other results
1 | O=C(O)COc1ccc(C(=O)Cc2ccc3c(c2)OCCCO3)c(O)c1 | > 0.5 | – | –
2 | COc1ccc(C(=O)COC(=O)c2oc3ccc(OC)cc3c2C)c(OC)c1 | – | inactive | –
3 | CCCCc1cc(C(=O)Cc2cc3ccccc3o2)c(O)cc1O | – | inactive | –
4 | O=C(COc1ccccc1Br)c1ccc(O)cc1O | > 0.5 | – | –
5 | CC(Oc1ccc2c3c(c(=O)oc2c1)CCC3)C(=O)NCC1CCC(C(=O)O)CC1 (stereo not given) | > 0.5 | – | –
6 | CCOC(=O)c1oc2ccc(CC(=O)c3c(C)cc(O)cc3O)cc2c1C | – | inactive | –
7 | COc1ccc2oc(C(=O)OCC(=O)c3ccc(C)s3)c(C)c2c1 | – | inactive | –
8 | O=C(O)CC[N+](=O)[O-] | – | Active | IC50 [3]: 14.7 µM; Tm [4]: 40.9 °C
9 | CCCc1cc(C(=O)Cc2cc3ccccc3o2)c(O)cc1OC | – | inactive | –
10 | CC(C)[C@H](NC(=O)COc1ccc(C(=O)COc2ccccc2)c(O)c1)C(=O)O | > 0.5 | – | –
11 | CCOC(=O)c1cc2cc(CC(=O)c3ccc(OC)cc3O)ccc2o1 | – | inactive | –
12 | O=C(O)C(=O)CBr [BROMOPYRUVATE] | – | Active | IC50 [3]: 17.5 µM; Tm [4]: 52.5 °C
13 | COc1ccc(O)c(C(=O)CC(=O)c2ccccc2)c1 | > 0.5 | – | –
14 | CCCc1cc(C(=O)Cc2cc3ccccc3o2)c(O)cc1O | > 0.5 | – | –
15 | Nc1ccc([C@H](O)[C@@H](N)CO)cc1 | > 0.5 | – | –
16 | COC(=O)/C=C/C(=O)c1ccc(OC)cc1 | – | inactive | IC50 [3]: 250 µM; IC50 [5]: 30.9 µM; Tm [4]: 37.6 °C

Row | Compound | ΔTm [1] [°C] | inhibition [2] | other results
17 | NC(CC(=O)O)c1cccnc1 (stereo not given) | > 0.5 | – | –
18 | O=C(Cc1ccc2cccnc2c1)c1ccc(O)cc1O | > 0.5 | – | –
19 | COc1ccc(OCC(=O)c2c(O)cc(O)cc2O)cc1 | > 0.5 | – | –
20 | O=C(O)CNC(=O)c1ccc(NC(=O)/C(=C/c2ccccc2)NC(=O)c2ccccc2)cc1 | > 0.5 | – | –
21 | COc1ccc(CC(=O)Nc2ccc(O)cc2C(=O)O)cc1 | > 0.5 | – | –
22 | CCOC(=O)c1cc2cc(CC(=O)c3ccc(O)cc3O)ccc2o1 | > 0.5 | Active | IC50 [3]: > 100 µM
23 | C=C(CC(=O)O)C(=O)O [ITACONATE] | – | Active | IC50 [3]: 29.4 µM; Tm [4]: 53.3 °C
24 | COc1cc(OC)c(C(=O)COC(=O)c2oc3ccccc3c2C)c(OC)c1 | – | inactive | –
25 | CCOC(=O)c1ccc(CC(=O)c2oc3cc(O)ccc3c2C)o1 | > 0.5 | Active | IC50 [3]: > 100 µM
26 | CCc1cc(C(=O)Cc2cc3ccccc3o2)c(O)cc1OC | – | inactive | –
27 | O=C(O)C1=CC=C(COc2ccc3ccc(=O)oc3c2)C1 | > 0.5 | – | –
28 | Nc1ccc(C(=O)CC(=O)Nc2cc(C(=O)O)cc(C(=O)O)c2)cc1 | > 0.5 | – | –
29 | NC(Cc1c[nH]c2ccccc12)C(=O)NCc1ccco1 (stereo not given) | > 0.5 | – | –
30 | CC(C)C(NC(=O)OCc1ccccc1)C(=O)NCC(=O)NC(Cc1c[nH]c2ccccc12)C(=O)O (stereo not drawn) (Cbz-Val-Gly-Trp-OH; configuration not given here) | > 0.5 | – | –
31 | CCCCCCc1cc(C(=O)Cc2cc3ccccc3o2)c(O)cc1O | – | inactive | –
32 | Cc1ccc(C(=O)CC(=O)c2ccco2)c(O)c1 | > 0.5 | – | –
